Published values gathered from unrelated publications.
Target: Serine/threonine-protein kinase NLK (NLK, Homo sapiens, UniProt Q9UBE8)
One construct used (Q9UBE8 1-527): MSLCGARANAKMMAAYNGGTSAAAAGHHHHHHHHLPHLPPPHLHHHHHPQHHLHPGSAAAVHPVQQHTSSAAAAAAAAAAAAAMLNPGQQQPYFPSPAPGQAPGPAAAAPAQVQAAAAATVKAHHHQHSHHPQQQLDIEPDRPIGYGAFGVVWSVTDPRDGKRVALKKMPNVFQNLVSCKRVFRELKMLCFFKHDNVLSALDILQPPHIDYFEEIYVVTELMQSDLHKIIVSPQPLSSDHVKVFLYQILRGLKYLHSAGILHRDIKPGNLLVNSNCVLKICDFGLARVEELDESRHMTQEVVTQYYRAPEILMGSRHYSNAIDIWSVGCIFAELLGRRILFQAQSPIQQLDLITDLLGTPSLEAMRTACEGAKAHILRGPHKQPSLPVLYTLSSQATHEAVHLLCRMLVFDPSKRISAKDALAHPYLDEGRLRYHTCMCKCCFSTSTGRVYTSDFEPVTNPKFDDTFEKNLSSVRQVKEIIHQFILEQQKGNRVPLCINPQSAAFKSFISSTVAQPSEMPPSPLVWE

Structure (SMILES)	assay	conditions	remaining binding
COc1ncc2cc3ccccc3nc2c1C#N	binding, competition with immobilised ligand	5 µM	100%
COc1ccc2c(c1)O[C@@H](c1ccc(OC)c(OC)c1)C[C@H]2NC(=O)C1(c2ccc3c(c2)OC(F)(F)O3)CC1	cell-free assay, competition with immobilised ligand	1 µM	100%
FC(F)(F)Oc1cccc(-c2cnc3ccc(-c4ccncc4)nn23)c1	cell-free assay, competition with immobilised ligand	5 µM	85%
CC1CCCN1c1nccc(-c2cnn3ncccc23)n1 (stereo not shown)	binding	1 µM	78%
O=C(NCCCN1CCOCC1)c1ccc(Nc2nccc(-c3cc4ccccc4s3)n2)cc1	binding, competition with immobilised ligand	1 µM	94%
O=C(NCC1CCOCC1)c1n[nH]cc1NC(=O)c1c(F)cccc1F	binding, competition with immobilised ligand	1 µM	85%
O=C(c1ccc(Nc2nccc(-c3cc4ccccc4s3)n2)cc1)N1CCC(N2CCCC2)CC1	binding, competition with immobilised ligand	1 µM	93%
N[C@H]1CCN(c2nccc(-c3cnn4ncccc34)n2)C1	binding	1 µM	76%
CN(C)c1ncnc(-c2ccc3nc(Nc4cc(CN5CCN(C(=O)CC(F)(F)F)CC5)ccn4)[nH]c3c2)c1Cl	cell-free assay, competition with immobilised ligand	1 µM	88%
COc1ccnn2ncc(-c3ccnc(N(C)C)n3)c12	binding	1 µM	87%
O=C(c1ccc(Nc2ncc(Cl)c(-c3ccc(Cl)s3)n2)cc1)N1CCC(N2CCCC2)CC1	binding, competition with immobilised ligand	1 µM	98%
CO[C@@H](C)c1c(Nc2ccc([C@@H](N(C)C(=O)C3CCS(=O)(=O)CC3)C(F)(F)F)cc2)cnc2cc(Cl)nn12	cell-free assay, competition with immobilised ligand	1 µM	84%
C[C@@H]1CCN(c2nccc(-c3cnn4ncccc34)n2)C1	binding	1 µM	70%
c1cncc(-c2cccc(Nc3nccc(NC4CCCCC4)n3)c2)c1	binding, competition with immobilised ligand	10 µM	67%
O=C(O)[C@@H]1[C@@H](Cn2nnc3ccccc3c2=O)CC[C@H]1C(=O)c1ccc(OCCC2CCOCC2)cc1	cell-free assay, competition with immobilised ligand	1 µM	86%
C=CC(=O)N1CCC(C(=O)NCC(=O)N2CCN(c3nc(-c4cnc(N)nc4C(F)F)nc(N4CCOCC4)n3)CC2)CC1	binding, competition with immobilised ligand	1 µM	94%
CNC(=O)c1ccc(Nc2ncc(C(F)(F)F)c(NCc3nccnc3N(C)S(C)(=O)=O)n2)cc1	cell-free assay, competition with immobilised ligand	0.1 µM	100%
CN(C)c1ncc(F)c(-c2cnn3ncccc23)n1	binding	1 µM	74%
CNC(=O)[C@@H]1CC[C@@H](n2c(-c3ccc4cnccc4c3)nc3ccc(C(=O)NCc4cccc(C(N)=O)c4)cc32)C1	binding, competition with immobilised ligand	1 µM	100%
CN(CCCC(F)(F)F)c1nccc(-c2cnn3ncccc23)n1	binding	1 µM	66%
O=C(NCc1ncc(C(F)(F)F)cc1Cl)c1ccc2c(c1)C1(CCS(=O)(=O)CC1)[C@@H](C1CC1)N2S(=O)(=O)c1ccc(F)cc1	cell-free assay, competition with immobilised ligand	1 µM	89%
C[C@@H](c1ccc(-n2cnc3c(N)ncnc32)cc1)N1CCc2nn(C)c(Cc3ccccc3)c2C1=O	binding, competition with immobilised ligand	0.1 µM	80%
